Numbering of substitutions follows the chain as printed.
Key:
Settings in all cases: stereoisomer not certain
OR5M8 (Homo sapiens) = target: T1, OR5M8 (Homo sapiens) (UniProt Q8NGP6)
T1 sequence (whole entry): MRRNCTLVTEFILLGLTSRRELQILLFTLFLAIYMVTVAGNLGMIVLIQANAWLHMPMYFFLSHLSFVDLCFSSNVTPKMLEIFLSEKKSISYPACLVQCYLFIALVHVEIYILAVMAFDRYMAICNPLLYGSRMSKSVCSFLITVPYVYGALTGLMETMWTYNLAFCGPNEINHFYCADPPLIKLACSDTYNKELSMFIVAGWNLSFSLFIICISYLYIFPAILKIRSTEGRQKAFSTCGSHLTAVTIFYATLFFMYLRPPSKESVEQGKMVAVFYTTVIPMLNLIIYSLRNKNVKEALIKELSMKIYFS
Outline: (§1)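 Whether a receptor–molecule pair is responsive (active) rests on the original authors' judgment that its measured signal was statistically different from baseline. Pairs without that judgment are non-responsive (inactive). Sources used varied assay methods, commonly transient luciferase assays in mammalian cell lines.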

OR5M9 (Homo sapiens) = target: T2, OR5M9 (Homo sapiens) (UniProt Q8NGP3)
T2 sequence (whole entry): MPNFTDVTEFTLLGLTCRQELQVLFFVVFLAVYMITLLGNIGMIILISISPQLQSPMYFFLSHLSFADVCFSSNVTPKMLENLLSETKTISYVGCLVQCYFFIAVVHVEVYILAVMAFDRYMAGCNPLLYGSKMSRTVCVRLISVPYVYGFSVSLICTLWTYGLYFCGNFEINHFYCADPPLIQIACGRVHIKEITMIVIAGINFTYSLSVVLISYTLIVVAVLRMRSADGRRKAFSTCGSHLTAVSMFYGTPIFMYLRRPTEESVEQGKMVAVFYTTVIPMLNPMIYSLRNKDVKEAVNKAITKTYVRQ
Outline: as §1

OR5MA L2F C311H = tested on: T3, OR5MA L2F C311H
T3 sequence (whole entry): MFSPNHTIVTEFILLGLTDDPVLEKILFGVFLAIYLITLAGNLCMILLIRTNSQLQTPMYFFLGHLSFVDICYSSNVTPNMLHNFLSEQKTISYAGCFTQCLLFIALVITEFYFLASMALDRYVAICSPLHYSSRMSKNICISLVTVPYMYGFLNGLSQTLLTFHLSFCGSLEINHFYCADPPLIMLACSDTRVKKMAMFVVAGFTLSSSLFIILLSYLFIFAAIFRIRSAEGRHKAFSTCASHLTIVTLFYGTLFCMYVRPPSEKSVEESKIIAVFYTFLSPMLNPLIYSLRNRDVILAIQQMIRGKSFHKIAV
Outline: as §1

OR5MA L2F Q54H C311H = tested on: T4, OR5MA L2F Q54H C311H
T4 sequence (whole entry): T3 sequence (whole entry) with Q54H
Outline: as §1

OR5P2 (Homo sapiens) = target: T5, OR5P2 (Homo sapiens) (UniProt Q8WZ92)
T5 sequence (whole entry): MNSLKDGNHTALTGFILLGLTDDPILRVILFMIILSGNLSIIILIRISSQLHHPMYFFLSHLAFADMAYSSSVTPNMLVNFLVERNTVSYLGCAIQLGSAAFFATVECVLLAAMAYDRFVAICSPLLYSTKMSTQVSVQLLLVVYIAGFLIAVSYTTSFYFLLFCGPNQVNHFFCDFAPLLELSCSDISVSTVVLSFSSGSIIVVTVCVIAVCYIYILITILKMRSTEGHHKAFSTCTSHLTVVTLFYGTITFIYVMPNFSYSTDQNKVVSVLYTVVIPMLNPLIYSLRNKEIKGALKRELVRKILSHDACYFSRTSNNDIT
Outline: as §1

OR5P3 (Homo sapiens) = target: T6, OR5P3 (Homo sapiens) (UniProt Q8WZ94)
T6 sequence (whole entry): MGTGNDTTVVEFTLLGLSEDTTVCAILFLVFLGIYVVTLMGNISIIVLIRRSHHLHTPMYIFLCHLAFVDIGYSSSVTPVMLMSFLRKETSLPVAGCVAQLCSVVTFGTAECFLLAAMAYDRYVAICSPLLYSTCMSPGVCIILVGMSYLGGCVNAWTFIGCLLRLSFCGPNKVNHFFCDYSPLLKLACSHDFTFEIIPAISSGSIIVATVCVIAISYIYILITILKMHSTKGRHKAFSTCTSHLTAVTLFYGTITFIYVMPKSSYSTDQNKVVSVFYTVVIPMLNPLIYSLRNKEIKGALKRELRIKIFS
Outline: as §1

OR5P3 L301R = tested on: T7, OR5P3 L301R
T7 sequence (whole entry): T6 sequence (whole entry) with L301R
Outline: as §1

OR5R1 C122R S128G F184L = tested on: T8, OR5R1 C122R S128G F184L
T8 sequence (whole entry): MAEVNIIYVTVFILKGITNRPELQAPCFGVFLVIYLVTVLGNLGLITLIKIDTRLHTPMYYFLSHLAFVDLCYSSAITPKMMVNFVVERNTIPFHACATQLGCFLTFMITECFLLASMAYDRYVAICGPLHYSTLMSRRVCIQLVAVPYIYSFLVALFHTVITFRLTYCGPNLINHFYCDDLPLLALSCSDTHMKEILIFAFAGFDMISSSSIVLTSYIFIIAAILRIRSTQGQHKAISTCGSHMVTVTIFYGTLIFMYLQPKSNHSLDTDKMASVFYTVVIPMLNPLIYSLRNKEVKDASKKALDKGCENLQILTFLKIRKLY
Outline: as §1

OR5T1 (Homo sapiens) = target: T9, OR5T1 (Homo sapiens) (UniProt Q8NG75)
T9 sequence (whole entry): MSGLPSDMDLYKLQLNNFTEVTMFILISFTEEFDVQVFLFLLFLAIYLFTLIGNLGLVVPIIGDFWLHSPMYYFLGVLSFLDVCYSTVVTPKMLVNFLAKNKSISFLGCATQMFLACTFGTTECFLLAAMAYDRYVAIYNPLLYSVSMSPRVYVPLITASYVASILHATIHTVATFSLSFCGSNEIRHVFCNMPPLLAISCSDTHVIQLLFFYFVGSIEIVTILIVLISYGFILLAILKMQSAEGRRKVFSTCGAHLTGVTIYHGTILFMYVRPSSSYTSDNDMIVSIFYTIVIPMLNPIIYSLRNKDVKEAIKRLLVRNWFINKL
Outline: as §1

OR5T2 (Homo sapiens) = target: T10, OR5T2 (Homo sapiens) (UniProt Q8NGG2)
T10 sequence (whole entry): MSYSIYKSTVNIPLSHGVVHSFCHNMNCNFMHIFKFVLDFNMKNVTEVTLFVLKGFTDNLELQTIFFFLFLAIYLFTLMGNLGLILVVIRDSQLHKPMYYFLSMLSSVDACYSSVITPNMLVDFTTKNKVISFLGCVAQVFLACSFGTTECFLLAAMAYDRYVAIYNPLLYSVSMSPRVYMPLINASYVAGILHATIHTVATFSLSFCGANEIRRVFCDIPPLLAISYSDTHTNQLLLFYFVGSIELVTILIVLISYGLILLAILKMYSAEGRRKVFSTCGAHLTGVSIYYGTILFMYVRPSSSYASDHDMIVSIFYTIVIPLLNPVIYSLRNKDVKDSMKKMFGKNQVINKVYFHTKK
Outline: as §1

OR5T2 S4G = tested on: T11, OR5T2 S4G
T11 sequence (whole entry): T10 sequence (whole entry) with S4G
Outline: as §1

OR5T3 (Homo sapiens) = target: T12, OR5T3 (Homo sapiens) (UniProt Q8NGG3)
T12 sequence (whole entry): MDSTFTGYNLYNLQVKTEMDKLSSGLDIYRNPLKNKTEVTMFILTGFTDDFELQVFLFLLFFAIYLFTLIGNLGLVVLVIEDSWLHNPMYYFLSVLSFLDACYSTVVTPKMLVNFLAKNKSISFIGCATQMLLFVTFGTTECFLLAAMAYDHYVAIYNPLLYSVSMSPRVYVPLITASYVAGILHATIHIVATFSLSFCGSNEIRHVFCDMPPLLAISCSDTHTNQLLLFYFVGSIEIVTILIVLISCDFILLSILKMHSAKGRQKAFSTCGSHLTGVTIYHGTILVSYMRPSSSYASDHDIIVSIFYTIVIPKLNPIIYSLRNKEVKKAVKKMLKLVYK
Outline: as §1

OR5V1 (Homo sapiens) = target: T13, OR5V1 (Homo sapiens) (UniProt Q9UGF6)
T13 sequence (whole entry): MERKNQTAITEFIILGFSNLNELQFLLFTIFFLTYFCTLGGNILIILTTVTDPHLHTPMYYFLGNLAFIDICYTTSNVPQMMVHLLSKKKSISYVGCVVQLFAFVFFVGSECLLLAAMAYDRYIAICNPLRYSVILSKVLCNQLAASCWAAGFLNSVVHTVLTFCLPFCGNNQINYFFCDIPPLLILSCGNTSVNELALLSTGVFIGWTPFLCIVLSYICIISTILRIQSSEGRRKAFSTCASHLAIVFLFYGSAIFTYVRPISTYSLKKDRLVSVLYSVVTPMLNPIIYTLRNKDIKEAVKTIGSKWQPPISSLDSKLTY
Outline: as §1

OR5W2 (Homo sapiens) = target: T14, OR5W2 (Homo sapiens) (UniProt Q8NH69)
T14 sequence (whole entry): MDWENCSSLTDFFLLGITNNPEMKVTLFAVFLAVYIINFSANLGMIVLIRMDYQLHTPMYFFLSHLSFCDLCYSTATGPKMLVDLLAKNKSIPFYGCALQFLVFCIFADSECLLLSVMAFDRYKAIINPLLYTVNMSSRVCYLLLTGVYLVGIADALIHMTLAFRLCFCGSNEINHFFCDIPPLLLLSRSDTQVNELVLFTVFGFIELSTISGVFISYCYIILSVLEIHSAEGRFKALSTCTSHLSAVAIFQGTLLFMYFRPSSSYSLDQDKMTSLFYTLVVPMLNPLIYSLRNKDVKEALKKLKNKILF
Outline: as §1

OR5W2 R189C = tested on: T15, OR5W2 R189C
T15 sequence (whole entry): T14 sequence (whole entry) with R189C
Outline: as §1

OR6A2 (Homo sapiens) = target: T16, OR6A2 (Homo sapiens) (UniProt O95222)
T16 sequence (whole entry): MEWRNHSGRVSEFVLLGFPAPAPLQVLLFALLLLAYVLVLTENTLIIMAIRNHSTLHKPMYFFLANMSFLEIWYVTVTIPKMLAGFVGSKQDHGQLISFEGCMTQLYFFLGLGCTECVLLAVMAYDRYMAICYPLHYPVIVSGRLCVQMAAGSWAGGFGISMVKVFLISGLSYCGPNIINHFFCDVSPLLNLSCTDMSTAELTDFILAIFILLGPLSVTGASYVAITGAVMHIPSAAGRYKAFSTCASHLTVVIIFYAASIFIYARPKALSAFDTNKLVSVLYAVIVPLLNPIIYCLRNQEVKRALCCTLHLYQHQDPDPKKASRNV
Outline: as §1

OR6A2 I50V = tested on: T17, OR6A2 I50V
T17 sequence (whole entry): T16 sequence (whole entry) with I50V
Outline: as §1

OR6B1 (Homo sapiens) = target: T18, OR6B1 (Homo sapiens) (UniProt O95007)
T18 sequence (whole entry): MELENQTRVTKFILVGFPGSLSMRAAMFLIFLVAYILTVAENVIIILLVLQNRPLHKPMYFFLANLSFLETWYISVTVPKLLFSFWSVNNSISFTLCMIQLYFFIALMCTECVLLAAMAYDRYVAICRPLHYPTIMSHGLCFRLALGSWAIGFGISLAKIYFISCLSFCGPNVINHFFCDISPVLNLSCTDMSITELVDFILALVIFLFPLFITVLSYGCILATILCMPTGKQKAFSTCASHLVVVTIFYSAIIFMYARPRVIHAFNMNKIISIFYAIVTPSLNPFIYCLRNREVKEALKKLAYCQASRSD
Outline: as §1

OR6B2 (Homo sapiens) = target: T19, OR6B2 (Homo sapiens) (UniProt Q6IFH4)
T19 sequence (whole entry): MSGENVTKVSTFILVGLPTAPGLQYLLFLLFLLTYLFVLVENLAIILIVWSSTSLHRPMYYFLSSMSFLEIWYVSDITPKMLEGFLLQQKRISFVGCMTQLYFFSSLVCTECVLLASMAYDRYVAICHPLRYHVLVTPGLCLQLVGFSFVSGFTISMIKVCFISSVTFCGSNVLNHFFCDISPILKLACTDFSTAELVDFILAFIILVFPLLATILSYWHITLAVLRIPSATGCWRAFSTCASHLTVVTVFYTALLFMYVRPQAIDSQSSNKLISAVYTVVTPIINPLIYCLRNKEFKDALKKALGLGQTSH
Outline: as §1

OR6B2 R122C C179R = tested on: T20, OR6B2 R122C C179R
T20 sequence (whole entry): T19 sequence (whole entry) with R122C, C179R
Outline: as §1

Measured: odorant receptor agonist call;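 note: active if original authors judged signal statistically different from baseline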

CC1=C(O)C(=O)OC1C (stereo unspecified)
inactive: all assays above

CCCCCCO
active: OR5P3 (Homo sapiens)

CCCCOC(=O)C(C)OC(=O)CCC (stereo unspecified)
inactive: OR5P3 (Homo sapiens)

CCCCCCCCCCO
inactive: OR5P3 (Homo sapiens)

O=C(c1ccccc1)c1ccccc1
inactive: OR5P3 (Homo sapiens)

CCCCCCOC(C)=O
inactive: OR5P3 (Homo sapiens)

CC(=O)c1c(C)c([N+](=O)[O-])c(C(C)(C)C)c([N+](=O)[O-])c1C
not listed: OR5MA L2F C311H | OR5MA L2F Q54H C311H | OR5P3 L301R | OR5R1 C122R S128G F184L | OR5T2 S4G | OR5W2 R189C | OR6A2 I50V | OR6B2 R122C C179R
inactive: all other assays above

CCCCCCC(C)=O
inactive: OR5P3 (Homo sapiens)

CCC1OC(=O)C(O)=C1C (stereo unspecified)
inactive: all assays above

CCCCCCC=CCCC=O
inactive: all assays above

CC(CO)CS (stereo unspecified)
not listed: OR5MA L2F C311H | OR5MA L2F Q54H C311H | OR5P3 L301R | OR5R1 C122R S128G F184L | OR5T2 S4G | OR5W2 R189C | OR6A2 I50V | OR6B2 R122C C179R
inactive: all other assays above

CCC(S)C(C)CO (stereo unspecified)
not listed: OR5MA L2F C311H | OR5MA L2F Q54H C311H | OR5P3 L301R | OR5R1 C122R S128G F184L | OR5T2 S4G | OR5W2 R189C | OR6A2 I50V | OR6B2 R122C C179R
inactive: all other assays above

CCCCCC(=O)C(C)C(C)=O (stereo unspecified)
not listed: OR5MA L2F C311H | OR5MA L2F Q54H C311H | OR5P3 L301R | OR5R1 C122R S128G F184L | OR5T2 S4G | OR5W2 R189C | OR6A2 I50V | OR6B2 R122C C179R
inactive: all other assays above

CCCCC(=O)CC
inactive: OR5P3 (Homo sapiens)

CCCCC(C)=O
inactive: OR5P3 (Homo sapiens)

Cc1cnc(C)c(C)n1
inactive: all assays above

Reference: the M2OR odorant receptor database
